Measurements: article PMC5271563 (ChemMedChem, 2016)
“Also recorded” adds a separate entry of the source.

Tests used:
hCD44(21–178) [1] = target: T1, hCD44(21–178) (Homo sapiens, UniProt P16070); experiment: Isothermal Titration Calorimetry; assay type: binding; conditions: 23°C, pH 6.7, 5% DMSO
hCD44(21–178) [2] = target: T1, hCD44(21–178); experiment: NMR binding: 2D [1H,15N]-sofast-HMQC / 1D 1H-aliphatic spectra of 15N-hCD44; conditions: for binding by 2D [1H,15N]-sofast-HMQC: 20 μM 15N-hCD44(21–178)
Outline: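 Human CD44 HA-binding domain (Q21–V178) was expressed in E. coli BL21(DE3) gold pLysS in M9 with 15NH4Cl, refolded from urea-solubilised inclusion bodies, and purified as monomer by size exclusion. 2D [1H,15N]-sofast-HMQC (48 scans) and 1D 1H (128 scans) spectra were recorded at 300 K in 50 mM phosphate, 150 mM NaCl, 0.02% NaN3, pH 6.7. Spectra were compared with and without test peptide.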

hCD44(21–178) [3] = target: T1, hCD44(21–178); experiment: ITC competition; assay type: binding
hCD44(21–178) [4] = target: T1, hCD44(21–178); experiment: Saturation Transfer Difference; assay type: binding; conditions: saturating for 2 seconds at −0.28 ppm
Outline: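 STD spectra used 128 scans, with 2 s saturation on-resonance at −0.28 ppm and off-resonance reference at −10 ppm. Samples contained hCD44(21–178) and test ligand, with HA8 as positive control. Conditions: 300 K in 50 mM phosphate, 150 mM NaCl, 0.02% NaN3, pH 6.7, on a 600 or 700 MHz spectrometer with cryoprobe.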

hCD44(21–178) [5] = target: T1, hCD44(21–178); experiment: NMR displacement / ternary binding experiments by 2D [1H,15N]-sofast-HMQC
DF1485 antibody = experiment: 2D [1H,13C]-HSQC of 13C-A6 peptide with antibody; assay type: binding, mouse; conditions: 5 μM 13C-A6 peptide, 4 μM DF1485
Outline: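 Test peptide carries a 13C-labelled N-acetyl methyl. 2D [1H,13C]-HSQC spectra were recorded without and with the mouse anti-CD44 monoclonal antibody DF1485 ([…]), using 64 scans and 4096 × 128 complex points. Conditions: 300 K, 600 or 700 MHz with cryoprobe, 50 mM phosphate, 150 mM NaCl, 0.02% NaN3, pH 6.7. Read-out was broadening or chemical shift change of the methyl signal.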

[6] = Solubility under binding study conditions; assay type: physicochemical; conditions: under the binding study conditions

T1 sequence (P16070 21-178): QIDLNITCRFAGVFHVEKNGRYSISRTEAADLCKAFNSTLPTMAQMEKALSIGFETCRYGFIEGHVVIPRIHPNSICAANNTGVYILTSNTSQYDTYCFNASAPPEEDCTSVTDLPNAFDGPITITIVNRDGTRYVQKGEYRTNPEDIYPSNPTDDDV

In the case of `CC(=O)N[C@H]1[C@H](O[C@H]2[C@H](O)[C@@H](O)[C@H](O[C@H]3[C@H](O)[C@@H](CO)O[C@@H](O[C@H]4[C@H](O)[C@@H](O)[C@H](O[C@H]5[C@H](O)[C@@H](CO)O[C@@H](O[C@H]6[C@H](O)[C@@H](O)[C@H](O[C@H]7[C@H](O)[C@@H](CO)OC(O)[C@@H]7NC(C)=O)O[C@@H]6C(=O)O)[C@@H]5NC(C)=O)O[C@@H]4C(=O)O)[C@@H]3NC(C)=O)O[C@@H]2C(=O)O)O[C@H](CO)[C@@H](O)[C@@H]1O[C@@H]1O[C@H](C(=O)O)[C@@H](O)[C@H](O)[C@H]1O` (stereo partly drawn) [HA8, [GlcNAc-GlcUA]4], the “enthalpy of binding ΔH (ITC)” value (hCD44(21–178) [1]; hCD44 73 μM titrated with 1.6 mM HA8) is reported as -0.7 kcal/mol, the “chemical shift perturbations in 2D [1H,15N]-sofast-HMQC” value (hCD44(21–178) [2]; 20 μM hCD44(21–178), 220 μM HA8, 300 K, pH 6.7) is reported as “widespread perturbations” and the “ΔH of HA8 binding in presence of compound 3 (ITC)” value (hCD44(21–178) [3]; 750-fold molar excess (55 mM) compound 3) is reported as -0.83 kcal/mol. The “Kd of HA8 in presence of compound 3 (ITC)” value (hCD44(21–178) [3]; hCD44(21–178) incubated with 750-fold molar excess (55 mM) compound 3, titrated with 1.6 mM HA8, 23°C, pH 6.7, 5% DMSO) was 37.5 µM and the STD effect (hCD44(21–178) [4]) was “significant STD effect”.

For Ac-KPSSPPEE-NH2 [A6 Peptide], the “direct interaction by ITC” value (hCD44(21–178) [1]; hCD44 73 μM titrated with 1 mM A6 peptide) was “absence of direct interactions”, the “binding by 2D [1H,15N]-sofast-HMQC” value (hCD44(21–178) [2]; 500 μM A6 peptide, pH 6.7, listed as A6) was “could not observe any significant binding” and the “binding by 2D [1H,15N]-sofast-HMQC” value (hCD44(21–178) [2]; 500 μM A6 peptide, pH 6.7, listed as A6-peptide) was “absence of appreciable binding”. The “binding by 2D [1H,15N]-sofast-HMQC” value (hCD44(21–178) [2]; 500 μM A6 peptide, pH 6.7, listed as A6 peptide) was “No appreciable binding”, the “displacement of DF1485 antibody from hCD44(21–178)” value (hCD44(21–178) [5]; 10 μM 15N-hCD44(21–178), 10 μM DF1485, addition of 500 μM A6 peptide) was “not displaced” and the “binding to hCD44 in complex with HA8” value (hCD44(21–178) [5]; A6, 15N-labeled hCD44(21–178)) was “did not observe significant binding”. The “interaction between 13C-A6 peptide and DF1485 antibody” value (DF1485 antibody) was “no appreciable binding”.

In the case of Ac-SRPQGPFL-NH2, the “binding by 2D [1H,15N]-sofast-HMQC” value (hCD44(21–178) [2]; 400 μM peptide) is reported as “no significant binding”.

With H-RLVSYNGIIFFLK-NH2 [A5G27] the “binding by 2D [1H,15N]-sofast-HMQC” value (hCD44(21–178) [2]; 200 μM A5G27) was “no evidence of binding” and the solubility [6] was “limited solubility; also recorded: fairly low solubility”.
